Laboratory results as given in PubChem BioAssay AID651740 (Broad Institute, 2012).
The campaign covered roughly 5,600 compounds. About 1,200 (21%) were called active. Another 3% or so got no clear call; they are omitted.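 The calls were made as follows: active = mean inhibition above about 95%, with at least 55% of replicates also reaching it (limit read from the data); inconclusive = meets just one of the two conditions; inactive = meets neither condition.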 The list is a sample of the results.

assay: Trypanosoma cruzi growth blockers in host fibroblasts – NIH3T3 host cells, beta-gal parasites, cherry-pick, set 2, confirmation (AID 651740);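 also: plate controls were neutral control median for no effect and positive control median for full effect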; conditions: T. cruzi beta-gal in NIH3T3, GalScreen luminescence, 90 h; at 2.09 µM; stronger effect = higher value
In short: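 System: T. cruzi Tulahuen C4 (beta-gal) in NIH/3T3 cells; Amount: 5,000 fibroblasts/well; Schedule: host attachment 3 h, co-culture ≥90 h, lysis 60 min; Signal: GalScreen luminescence (substrate 1:25 in Buffer B) after cell lysis; Buffer or medium: DMEM, 2% FBS, 1% PSG.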

Compound | inhibition
C[C@@H]1CN([C@H](C)CO)C(=O)c2cccc(NC(=O)c3ccc(-c4nccs4)cc3)c2O[C@@H]1CN(C)C(=O)Nc1ccc(C(F)(F)F)cc1 | 53% (inactive)
OC[C@H]1[C@H](c2ccc(-c3cccc(F)c3)cc2)[C@@H]2CN(Cc3cncnc3)CCCCN12 | 60.7% (inactive)
C[C@H]1CN([C@@H](C)CO)C(=O)c2ccccc2-c2ccccc2CO[C@@H]1CN(C)S(=O)(=O)c1ccc(C(F)(F)F)cc1 | 71.5% (inactive)
C[C@@H]1CCCCO[C@H](CN(C)S(=O)(=O)c2ccc(Cl)cc2)[C@H](C)CN([C@@H](C)CO)C(=O)c2cc(NS(=O)(=O)c3cccs3)ccc2O1 | 79.2% (inactive)
Cc1ccc(S(=O)(=O)Nc2ccc3c(c2)C(=O)N([C@H](C)CO)C[C@H](C)[C@H](CN(C)Cc2ccc(Cl)c(Cl)c2)O3)cc1 | 74% (inactive)
N#C[C@@H]1[C@@H](c2ccc(/C=C/c3ccccc3)cc2)[C@@H](CO)N1C(=O)C1CC1 | 68.6% (inactive)
C[C@H](CO)N1C[C@H](C)[C@H](CN(C)C(=O)Nc2ccc3c(c2)OCO3)Oc2ncc(C#Cc3cccc(F)c3)cc2C1=O | 36.1% (inactive)
O=S(=O)(Cc1ccccc1)N1CCCCN2[C@@H](CO)[C@@H](c3ccc(-c4ccc(F)cc4)cc3)[C@@H]2C1 | 104% (active)
Cc1cc(C(=O)Nc2cccc3c2O[C@@H](CN(C)Cc2ccc(C(=O)Nc4ccccc4N)cc2)[C@H](C)CN([C@@H](C)CO)C3=O)n(C)n1 | 63.4% (inactive)
CN(C)C(=O)c1ccc(-c2ccc([C@H]3[C@@H](CO)N4CCCCN(CC5CC5)C[C@H]34)cc2)cc1 | 60.8% (inactive)
COCC(=O)N(C)C[C@@H]1Oc2ncc(C#Cc3ccccc3OC)cc2C(=O)N([C@@H](C)CO)C[C@H]1C | 99.4% (active)
C[C@H](CO)N1C[C@H](C)[C@H](CN(C)C(=O)Nc2cccc3ccccc23)Oc2ncc(C#Cc3ccccc3)cc2C1=O | 59.1% (inactive)
O=C(CN1CCOCC1)N1CCCCN2[C@@H](CO)[C@H](c3ccc(-c4ccccc4)cc3)[C@@H]2C1 | 36.1% (inactive)
CNC[C@H]1OCCCC[C@H](C)Oc2ccc(NC(=O)Nc3c(C)noc3C)cc2C(=O)N([C@H](C)CO)C[C@H]1C | 2.68% (inactive)
C[C@@H]1CN([C@H](C)CO)C(=O)c2cc(C#CC3CCCCC3)cnc2O[C@@H]1CN(C)C(=O)NC1CCCC1 | 66.9% (inactive)
Cc1noc(C)c1S(=O)(=O)N(C)C[C@H]1Oc2ccc(N(C)C)cc2CC(=O)N([C@H](C)CO)C[C@@H]1C | -7.54% (inactive)
O=C(Nc1ccc(-c2ccccc2)cc1)[C@H]1[C@H](CO)[C@H]2Cn3c(cccc3=O)[C@H]2N1CC1CC1 | 33.8% (inactive)
O=S(=O)(c1ccccc1)N1CC[C@@H]2[C@H]1c1cc(C#Cc3cccc(F)c3)ccc1N[C@@H]2CO | 92.6% (inactive)
C[C@@H]1CN([C@H](C)CO)S(=O)(=O)c2ccc(C#CCC3CCCC3)cc2O[C@H]1CN(C)C(=O)CC1CC1 | 106% (active)
COc1ccc(-c2ccc([C@H]3[C@H]4CN(C(=O)c5ccc6c(c5)OCO6)CCCCN4[C@H]3CO)cc2)cc1 | 50.5% (inactive)
C[C@@H]1CN([C@@H](C)CO)S(=O)(=O)c2ccc(C#Cc3ccc(F)cc3)cc2O[C@H]1CN(C)C(=O)NC1CCCC1 | 81.2% (inactive)
CN1c2ccc(-c3ccccc3)cc2[C@H]2[C@H](CCN2C(=O)Cc2ccccn2)[C@H]1CO | 72.9% (inactive)

Compound | inhibition
CC(=O)N1CC[C@@H]2[C@H](CO)Nc3ccc(C#Cc4ccccc4F)cc3[C@@H]21 | 14.9% (inactive)
O=S(=O)(c1ccccc1)N1CC[C@@H]2[C@@H](CO)Nc3ccc(C#Cc4cccc(F)c4)cc3[C@@H]21 | 101% (active)
C[C@H](CO)N1C[C@H](C)[C@H](CN(C)Cc2cccnc2)Oc2cc(C#CC3CCCC3)ccc2S1(=O)=O | 82.9% (inactive)
CCCN(C)C[C@@H]1Oc2cc(C#Cc3ccc(F)cc3)ccc2S(=O)(=O)N([C@H](C)CO)C[C@H]1C | 68.9% (inactive)
CC(C)NC(=O)Nc1ccc2c(c1)C(=O)N([C@@H](C)CO)C[C@H](C)[C@H](CN(C)S(=O)(=O)c1ccc(Cl)cc1)OCCCC[C@H](C)O2 | 99.7% (active)
C[C@@H]1CN([C@@H](C)CO)S(=O)(=O)c2ccc(C#CCN(C)C)cc2O[C@H]1CN(C)C(=O)C1CC1 | 98.9% (active)
COCC(=O)N1CC[C@@H]2[C@@H](CO)Nc3ccc(-c4cccc(C#N)c4)cc3[C@@H]21 | 30.7% (inactive)
C[C@H](CO)N1C[C@H](C)[C@@H](CN(C)S(=O)(=O)c2ccccc2F)Oc2ncc(C#Cc3ccccc3F)cc2C1=O | 93.7% (inactive)
CN1C(=O)c2cc(NC(=O)Nc3ccccc3F)ccc2OC[C@H]2O[C@H](CC(=O)NCc3ccc(-c4ccccc4)cc3)CC[C@H]21 | 104% (active)
CC(C)CC#Cc1cnc2c(c1)C(=O)N([C@@H](C)CO)C[C@@H](C)[C@H](CN(C)C(=O)Cc1ccncc1)O2 | 29.7% (inactive)
Cc1ccc(S(=O)(=O)Nc2ccc3c(c2)C(=O)N([C@@H](C)CO)C[C@@H](C)[C@H](CN(C)C(=O)Nc2cccc4ccccc24)OCCCC[C@H](C)O3)cc1 | 66.1% (inactive)
C[C@@H]1CN([C@@H](C)CO)C(=O)c2cc(C#Cc3ccccc3)cnc2O[C@H]1CN(C)C(=O)c1ccccn1 | 62.8% (inactive)
O=C(Nc1ccc(Cl)cc1)N[C@@H]1CC[C@@H](CCNC(=O)c2ccccc2F)O[C@H]1CO | 36.4% (inactive)
O=C(Nc1cc(Cl)cc(Cl)c1)N[C@H]1CC[C@@H](CCNS(=O)(=O)c2cccc(F)c2)O[C@H]1CO | 2.51% (inactive)
O=C(Cc1ccccc1)N1CC[C@H]2[C@H](CO)Nc3ccc(-c4ccccc4F)cc3[C@H]21 | 64.2% (inactive)
C[C@H]1CCCCO[C@H](CN(C)S(=O)(=O)c2ccc(Cl)cc2)[C@@H](C)CN([C@@H](C)CO)C(=O)c2cc(NC(=O)Nc3ccc4c(c3)OCO4)ccc2O1 | 105% (active)
COc1ccc(-c2ccc3c(c2)[C@@H]2[C@@H](CCN2C(=O)Cc2ccccn2)[C@H](CO)N3C)cc1 | 84.9% (inactive)
C[C@@H]1CN([C@H](C)CO)C(=O)c2cc(NS(C)(=O)=O)ccc2O[C@@H](C)CCCCO[C@H]1CN(C)S(=O)(=O)c1cn(C)cn1 | -5.24% (inactive)
C[C@@H]1CN([C@H](C)CO)S(=O)(=O)c2ccc(C3=CCCC3)cc2O[C@H]1CN(C)Cc1ccccc1F | 73.8% (inactive)
O=C(c1ccccn1)N1CC[C@@H]2[C@H]1c1cc(-c3ccccc3)ccc1N[C@@H]2CO | 110% (active)
C[C@@H]1CCCCO[C@@H](CN(C)Cc2ccc(Cl)c(Cl)c2)[C@H](C)CN([C@H](C)CO)C(=O)c2cc(NC(=O)Nc3ccc(F)cc3)ccc2O1 | 112% (active)
C[C@H](CO)N1C[C@H](C)[C@H](CN(C)Cc2ccc(-c3ccccc3)cc2)Oc2ccc(NC(=O)Nc3ccc(F)cc3)cc2CC1=O | 83.3% (inactive)

Compound | inhibition
Cc1ccccc1S(=O)(=O)N1CC[C@H]2[C@H](CO)Nc3ccc(-c4cccc(F)c4)cc3[C@H]21 | 93.1% (inactive)
C[C@@H]1CN([C@@H](C)CO)S(=O)(=O)c2ccc(C#CCC3CCCC3)cc2O[C@H]1CN(C)C(=O)CC1CC1 | 64.9% (inactive)
C[C@H]1CN([C@@H](C)CO)S(=O)(=O)c2ccc(C#CCN(C)C)cc2O[C@@H]1CN(C)Cc1ccc(F)cc1 | 93.3% (inactive)
C[C@@H]1CN([C@@H](C)CO)S(=O)(=O)c2ccc(-c3cccc(F)c3)cc2O[C@@H]1CN(C)S(=O)(=O)c1ccccc1 | 94.1% (inactive)
C[C@H](CO)N1C[C@H](C)[C@@H](CN(C)C(=O)C2CCCCC2)Oc2cc(-c3ccccc3)ccc2S1(=O)=O | 68.2% (inactive)
O=S(=O)(Cc1ccccc1)N1CCCCN2[C@@H](CO)[C@H](c3ccc(-c4cccnc4)cc3)[C@@H]2C1 | 62.1% (inactive)
Cc1noc(C)c1S(=O)(=O)Nc1ccc2c(c1)C(=O)N([C@@H](C)CO)C[C@@H](C)[C@H](CN(C)S(=O)(=O)c1ccc(Cl)cc1)OCCCC[C@H](C)O2 | 62.5% (inactive)
O=C(c1cccc(F)c1)N1CCCCN2[C@H](CO)[C@H](c3ccc(-c4ccncc4)cc3)[C@H]2C1 | 82% (inactive)
C[C@@H]1CCCCO[C@H](CN(C)C(=O)NC2CCCCC2)[C@H](C)CN([C@H](C)CO)C(=O)c2cc(NC(=O)Nc3ccc(F)cc3)ccc2O1 | 105% (active)
O=C(NCc1ccccn1)[C@@H]1[C@@H](CO)[C@@H]2Cn3c(ccc(/C=C/c4ccccc4)c3=O)[C@H]1N2CC1CC1 | 22.2% (inactive)
COc1ccccc1NC(=O)N1CCCCN2[C@H](C1)[C@H](c1ccc(-c3ccccc3)cc1)[C@@H]2CO | 65% (inactive)
C[C@@H]1CCCCO[C@H](CN(C)S(=O)(=O)c2cccs2)[C@H](C)CN([C@H](C)CO)C(=O)c2cc(NS(=O)(=O)c3ccc(F)cc3)ccc2O1 | 62.8% (inactive)
C[C@H](CO)N1C[C@H](C)[C@@H](CN(C)S(=O)(=O)c2cccc(F)c2)OCc2ccccc2-c2c(n(C)c3ccccc23)C1=O | 91.4% (inactive)
CC(C)CC#Cc1ccc2c(c1)O[C@H](CN(C)Cc1cccnc1)[C@H](C)CN([C@@H](C)CO)S2(=O)=O | 81.2% (inactive)
C[C@@H]1CN([C@H](C)CO)S(=O)(=O)c2ccc(-c3cccc(C#N)c3)cc2O[C@@H]1CN(C)C(=O)Nc1ccccc1F | 85.2% (inactive)
COc1ccc(S(=O)(=O)Nc2ccc3c(c2)C(=O)N([C@@H](C)CO)C[C@H](C)[C@@H](CN(C)Cc2ccc(C(F)(F)F)cc2)O3)cc1 | 58.4% (inactive)
C[C@@H]1CN([C@@H](C)CO)C(=O)Cc2cc(NC(=O)C3CCCCC3)ccc2O[C@@H]1CN(C)Cc1ccc(C(=O)Nc2ccccc2N)cc1 | 83.7% (inactive)
C[C@@H]1CCCCO[C@H](CN(C)Cc2ccccc2)[C@H](C)CN([C@H](C)CO)C(=O)c2cc(NS(=O)(=O)c3ccc(Cl)cc3)ccc2O1 | 107% (active)
C[C@@H]1CN([C@H](C)CO)C(=O)CCCn2nncc2CO[C@@H]1CN(C)Cc1ccc(C(=O)Nc2ccccc2N)cc1 | 59.4% (inactive)
C[C@H](CO)N1C[C@H](C)[C@H](CN(C)Cc2ccc(C(F)(F)F)cc2)OCCCC[C@H](C)Oc2ccc(NS(=O)(=O)c3ccc(Cl)cc3)cc2C1=O | 104% (active)
